Measurements taken from ChEMBL document CHEMBL4373663, “New N-phenyl-4,5-dibromopyrrolamides as DNA gyrase B inhibitors” (Medchemcomm, 2019).
Calls of active or inactive are those of the source. The calls are words filed in the database; no cut-off is given here.

Experiments:
Staphylococcus aureus = test: Antibacterial activity against Staphylococcus aureus ATCC 25923 assessed as bacterial growth at 50 uM incubated for 24 hrs by broth microdilution assay; format: functional, organism-based
Method in brief: (§1)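 Clinical control strains kept on cation-adjusted Mueller Hinton agar slants. Before the assay, suspensions were grown in cation-adjusted Mueller Hinton broth at 37 °C for 16–20 h at 100 rpm. Broth microdilution in 96-well format followed CLSI guidelines. Each compound was tested at 50 μM, and the result was expressed as percentage inhibition of bacterial growth.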

[1] = target: Topoisomerase IV (Staphylococcus aureus) (UniProt P0C1U9+P0C1S7); test: Inhibition of Staphylococcus aureus DNA topoisomerase 4 using supercoiled pNO1 plasmid DNA as substrate assessed as enzyme residual activity at 10 uM incubated for 30 mins by fluorescence assay relative to control; format: protein-complex assay
[2] = target: DNA gyrase (Staphylococcus aureus) (UniProt P0A0K8+P20831); test: Inhibition of Staphylococcus aureus DNA gyrase using relaxed pNO1 plasmid DNA as substrate assessed as enzyme residual activity at 10 uM incubated for 30 mins by fluorescence assay relative to control; format: protein-complex assay
DNA gyrase [3] = target: DNA gyrase (Escherichia coli, UniProt P0AES4+P0AES6); test: Inhibition of Escherichia coli DNA gyrase using relaxed pNO1 plasmid DNA as substrate incubated for 30 mins by fluorescence assay; format: protein-complex assay
Enterococcus faecalis = test: Antibacterial activity against Enterococcus faecalis ATCC 29212 assessed as reduction in bacterial growth at 50 uM incubated for 24 hrs by broth microdilution assay relative to control; format: functional; method in brief: as §1
Pseudomonas aeruginosa = test: Antibacterial activity against Pseudomonas aeruginosa ATCC 27853 assessed as bacterial growth at 50 uM incubated for 24 hrs by broth microdilution assay; format: functional, organism-based; method in brief: as §1
Escherichia coli [4] = test: Inhibition of Escherichia coli DNA topoisomerase 4 using supercoiled pNO1 plasmid DNA as substrate assessed as enzyme residual activity at 10 uM incubated for 30 mins by fluorescence assay relative to control
Escherichia coli [5] = test: Antibacterial activity against Escherichia coli ATCC 25922 assessed as reduction in bacterial growth at 50 uM incubated for 24 hrs by broth microdilution assay relative to control; format: functional; method in brief: as §1
[6] = target: DNA gyrase (Escherichia coli) (UniProt P0AES6+P0AES4); test: Inhibition of Escherichia coli DNA gyrase using relaxed pNO1 plasmid DNA as substrate assessed as enzyme residual activity at 10 uM incubated for 30 mins by fluorescence assay relative to control; format: protein-complex assay
DNA gyrase [7] = target: DNA gyrase (Staphylococcus aureus, UniProt P0A0K8+P20831); test: Inhibition of Staphylococcus aureus DNA gyrase using relaxed pNO1 plasmid DNA as substrate incubated for 30 mins by fluorescence assay; format: protein-complex assay
Topoisomerase IV = Topoisomerase IV (Staphylococcus aureus, UniProt P0C1S7+P0C1U9); test: Inhibition of Staphylococcus aureus DNA topoisomerase 4 using supercoiled pNO1 plasmid DNA as substrate incubated for 30 mins by fluorescence assay; format: protein-complex assay
[8] = Inhibition of Escherichia coli DNA topoisomerase 4 using supercoiled pNO1 plasmid DNA as substrate incubated for 30 mins by fluorescence assay

SMILES	Activity [2]	Activity [6]	inhibition (Staphylococcus aureus)	Activity [1]	IC50 (DNA gyrase [3])	inhibition (Enterococcus faecalis)	inhibition (Pseudomonas aeruginosa)	Activity (Escherichia coli [4])	inhibition at 50 µM (Escherichia coli [5]; ATCC 25922, 24 h)	inhibition at 50 µM (Enterococcus faecalis; ATCC 29212, 24 h)	inhibition (Escherichia coli [5])	IC50 (DNA gyrase [7])	IC50 (Topoisomerase IV)	IC50 [8]
NNC(=O)COc1ccc(NC(=O)c2cc(Br)c(Br)[nH]2)cc1		100%												
O=C(Nc1ccc(OCc2n[nH]c(=O)o2)cc1)c1cc(Br)c(Br)[nH]1			inactive		8.6 µM	inactive	inactive				inactive			
Cc1nc(-c2cc(NC(=O)CC(=O)O)ccc2NC(=O)c2cc(Br)c(Br)[nH]2)no1			inactive		0.02 µM	inactive	inactive				inactive	1.4 µM	14 µM	11 µM
Cc1nc(-c2cc(NC(=O)Cc3n[nH]c(=O)o3)ccc2NC(=O)c2cc(Br)c(Br)[nH]2)no1			inactive	60%	0.045 µM	inactive	inactive	91%			inactive	11 µM		
COC(=O)CC(=O)Nc1ccc(NC(=O)c2cc(Br)c(Br)[nH]2)c(-c2noc(C)n2)c1			inactive	100%	0.086 µM	inactive	inactive	72%			inactive	63 µM		
NNC(=O)COc1ccc(NC(=O)c2cc(Br)c(Br)[nH]2)c(OCc2ccccc2)c1		100%												

Continued, in another order:

Activity [2]	Activity [6]	SMILES	inhibition (Staphylococcus aureus)	Activity [1]	IC50 (DNA gyrase [3])	inhibition (Enterococcus faecalis)	inhibition (Pseudomonas aeruginosa)	Activity (Escherichia coli [4])	inhibition at 50 µM (Escherichia coli [5]; ATCC 25922, 24 h)	inhibition at 50 µM (Enterococcus faecalis; ATCC 29212, 24 h)	inhibition (Escherichia coli [5])	IC50 (DNA gyrase [7])	IC50 (Topoisomerase IV)	IC50 [8]
80%		Cc1nc(-c2cc(NC(=O)CC(=O)NN)ccc2NC(=O)c2cc(Br)c(Br)[nH]2)no1	inactive	98%	0.14 µM	inactive	inactive	88%	16%					
	100%	COC(=O)COc1ccc(NC(=O)c2cc(Br)c(Br)[nH]2)c(OCc2ccccc2)c1												
87%		O=C(O)COc1ccc(NC(=O)c2cc(Br)c(Br)[nH]2)c(OCc2ccccc2)c1	inactive	92%	0.86 µM		inactive	84%		25%	inactive			
	85%	O=C(Nc1ccc(OCc2n[nH]c(=O)o2)cc1OCc1ccccc1)c1cc(Br)c(Br)[nH]1	inactive			inactive	inactive				inactive			
